A selection: hits, their analogues and other compounds. The true share with any hit is near 2.5%.
DENV2 CPE rescue: DENV2-induced cell death inhibition. DENV2-infected cells, cytopathic effect rescue, plate reader. 350,000 compounds, 1.7% hits. CPE inhibition, % at 9.99 µM. AID 651640; in the data active means CPE inhibition above about 20%, passing the limit was not always enough; inconclusive means no clear call, values can overlap the other calls; tested in BHK-21 cells;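 further: 0% = median of neutral control wells and 100% = median of positive control wells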
SIRT5 block: blocks human SIRT5 desuccinylation of peptide; Purified SirT5, succinyl-peptide AMC, trypsin-coupled fluorescence; inhibition, % at 15 µM; 330,000 compounds, 1.1% hits; Q9NXA8; AID 652115; in the data active means inhibition above about 15%; inconclusive means no clear call, values can overlap the other calls
ERAP1 HTS inh: inhibitors of human ERAP1 aminopeptidase | Q9NZ08 | recombinant ERAP1, Leu-AMC fluorescence, 60 min | inhibition, % at 10.7 µM | 340,000 compounds, 0.15% hits | AID 652197;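 active means mean replicate inhibition of at least 30%, or all replicates individually reaching that 30% level; inactive means mean below 30% and not every replicate reaching it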;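 further: 0% = neutral control wells and 100% = L-leucinethiol positive control wells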
PglD DTNB: inhibitors of Campylobacter jejuni PglD acetyltransferase. purified PglD enzyme, DTNB colorimetric CoA detection. inhibition, % at 12.5 µM. 360,000 compounds, 0.098% hits. AID 602405; in the data active means inhibition above about 16%, passing the limit was not always enough; inconclusive means no clear call, values can overlap the other calls
E-selectin induc: induces E-selectin expression in human endothelial cells. P16581. HUVEC E-selectin immunofluorescence imaging; normalized: neutral wells 0, TNF-alpha wells 100. activation, % at 7.58 µM. 260,000 compounds, 0.37% hits. AID 686992;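 active means mean E-selectin-positive cell signal at least 10% of the positive control, reached in at least 60% of replicates, without over 20% cell loss; inconclusive means no rule given, readout overlaps actives, possibly toxicity-flagged; inactive means the rest, including those meeting only one limit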
Target sequence (P16581 whole entry, looked up): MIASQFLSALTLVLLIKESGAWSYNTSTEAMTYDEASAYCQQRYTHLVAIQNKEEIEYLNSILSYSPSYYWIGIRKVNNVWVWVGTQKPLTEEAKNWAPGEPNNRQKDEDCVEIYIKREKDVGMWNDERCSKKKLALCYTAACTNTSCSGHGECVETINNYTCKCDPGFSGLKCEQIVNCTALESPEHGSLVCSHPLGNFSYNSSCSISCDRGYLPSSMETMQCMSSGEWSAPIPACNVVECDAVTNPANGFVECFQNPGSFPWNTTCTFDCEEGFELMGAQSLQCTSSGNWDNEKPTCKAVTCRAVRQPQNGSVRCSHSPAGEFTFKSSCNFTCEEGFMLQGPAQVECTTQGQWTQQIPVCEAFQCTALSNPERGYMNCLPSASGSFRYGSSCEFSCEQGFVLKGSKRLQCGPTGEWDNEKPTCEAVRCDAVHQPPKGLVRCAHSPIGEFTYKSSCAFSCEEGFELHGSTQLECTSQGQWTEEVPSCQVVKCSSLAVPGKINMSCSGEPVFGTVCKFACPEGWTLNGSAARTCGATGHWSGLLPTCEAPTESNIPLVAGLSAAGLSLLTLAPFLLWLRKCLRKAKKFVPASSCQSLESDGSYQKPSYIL
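material = human umbilical vein endothelial cells (HUVEC), E-selectin induction | quantity = 3,000 cells/well | medium = EGM-2 growth medium on 0.1% gelatin-coated wells | technique = immunofluorescence imaging | read-out basis = % PE-positive cells | control set = TNF-alpha positive control, DMSO neutral control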
Active calls of the source: *; ? = inconclusive; / = no result shown; ! = not confirmed by another sample.

SMILES | DENV2 CPE rescue | SIRT5 block | ERAP1 HTS inh | PglD DTNB | E-selectin induc
COc1ccc(CN(C)C[C@H]2Oc3ccc(NC(=O)Nc4ccc(F)cc4)cc3CC(=O)N([C@@H](C)CO)C[C@H]2C)cc1 | -1 | 4 | -2 | 1 | /
COC(=O)C1=C(C)N(Cc2ccc(Br)cc2)C(=S)NC1c1cccc(Br)c1 (stereo not drawn) | 42* | -1 | 2 | / | 0
O=C(Nc1ccccc1Cl)c1cc(C2CCCCN2C(=O)OCCF)on1 (stereo not drawn) | -10 | / | -2 | 4 | 0
CCN(CC)P(=O)(Nc1cccc(C(F)(F)F)c1)c1ccc(N(C)C)cc1NC(=O)c1ccco1 (stereo not drawn) | / | -3 | 0 | / | /
COc1ccc(S(=O)(=O)N2CCCCCC2)cc1C(=O)N(C)CC(=O)Nc1ccc(F)cc1 | 3 | 20* | 1 | 4 | 2
Cc1ccc(S(=O)(=O)Nc2ccc3c(c2)C(=O)N([C@@H](C)CO)C[C@@H](C)[C@H](CN(C)Cc2ccc(C(F)(F)F)cc2)OCCCC[C@@H](C)O3)cc1 | -23 | 18* | 1 | 0 | /
Cc1ccc(S(=O)(=O)N2CCC(C(=O)OCC(=O)N(C)Cc3ccccc3)CC2)cc1C | -5 | 20* | -2 | / | 0
COc1cccc(NC(=O)CC2Oc3ccccc3NC2=O)c1 (stereo not drawn) | 0 | -4 | -2 | 3 | 0
O=C1c2ccc([N+](=O)[O-])cc2C(=O)N1CNc1ccccn1 | 2 | 1 | -1 | / | -5
Cc1cccc(NC(=O)CN(C)S(=O)(=O)c2ccc(-c3ccc(=O)[nH]n3)s2)c1C | -5 | -2 | 2 | -1 | /
C[C@H](CO)N1C[C@H](C)[C@@H](CN(C)S(=O)(=O)c2ccc3ccccc3c2)OCc2cnnn2CCCC1=O | -5 | 21*! | -3 | 1 | -1
O=C(N=Nc1c(O)[nH]c2ccc([N+](=O)[O-])cc12)c1cc(-c2ccccc2Cl)nc2ccccc12 | -1 | 23* | 3 | / | 9
COc1ccc(S(=O)(=O)N(C)C[C@@H]2Oc3c(NS(=O)(=O)c4c(C)noc4C)cccc3C(=O)N([C@H](C)CO)C[C@@H]2C)cc1 | 3 | 2 | 0 | 6 | 0
Cc1ncc(CN2CCC(CO)(Cc3ccccc3)CC2)s1 | 4 | 18* | / | / | -1
Cc1ccccc1CNC(=O)Cn1ccc2cc(S(=O)(=O)N3CCCCCC3)ccc21 | ? | 19* | -1 | -1 | 0
Cc1[nH]c2ccccc2c1C(=O)CN1C(=O)C(=O)N(Cc2ccco2)C1=O | 0 | -8 | 33* | / | 4
C[C@H]1CN([C@@H](C)CO)C(=O)c2cccc(NC(=O)Nc3ccccc3)c2O[C@@H]1CN(C)Cc1ccc(C(F)(F)F)cc1 | 3 | 0 | 3 | -2 | 1
O=S(=O)(/N=C(\c1ccccc1)N1CCOCC1)c1cccs1 | / | / | / | 1 | /
C=CCC12C[C@@]3(O[C@H](c4ccc(C(F)(F)F)cc4)N=C3C[C@H](c3ccc(OC)cc3)[C@H]1C)N(Cc1ccc3c(c1)OCO3)C2=O | ? | / | 1 | / | 0
Cc1cc(=O)oc2c(CN3CCCCC3)c(O)ccc12 | -2 | -127 | 46* | / | 0
C[C@H](CO)N1C[C@H](C)[C@H](CN(C)S(=O)(=O)c2ccc(F)cc2)Oc2ccc(NC(=O)Nc3ccc4c(c3)OCO4)cc2C1=O | -5 | 5 | -2 | 2 | -16
COc1cc(/C=N/N(C)C)ccc1OC(=O)c1cccs1 | 8 | 0 | 3 | -3 | 0
CCCNC(=O)C[C@H]1C[C@@H]2c3cc(NS(=O)(=O)c4ccc(F)cc4)ccc3O[C@@H]2[C@H](CO)O1 | -3 | 1 | -3 | 1 | 0
CN(c1ccccc1)c1ncnc2c1ncn2C | 89* | 3 | -8 | 1 | /
N#CCCN(Cc1cccnc1)C(=O)Nc1ccc(Cl)c(Cl)c1 | / | / | / | -5 | /
SMILES | DENV2 CPE rescue | SIRT5 block | ERAP1 HTS inh | PglD DTNB | E-selectin induc
CCCCCCN1C[C@@H](n2cc(COC(=O)c3ccccc3)nn2)[C@H](O)C[C@@H]1c1ccc(Cl)cc1 | -7 | 0 | 1 | -9 | 0
C[C@@H]1CN([C@H](C)CO)S(=O)(=O)c2ccc(C#Cc3cccnc3)cc2O[C@H]1CN(C)CC1CCCC1 | 3 | 11 | / | 1 | 0
C[C@@H]1CN([C@@H](C)CO)C(=O)c2cc(NS(=O)(=O)c3cccs3)ccc2O[C@@H](C)CCCCO[C@H]1CN(C)S(=O)(=O)c1ccc(Cl)cc1 | -6 | 10 | -2 | 4 | 0
CSc1nc(Cl)c(Br)c(Nc2c[nH]c(=O)[nH]c2=O)n1 | 52* | / | -4 | -5 | 0
CSCCC(NC(=O)c1ccc([N+](=O)[O-])cc1Cl)C(=O)OCC(=O)NCC(F)(F)F (stereo not drawn) | -11 | -8 | -5 | -9 | -1
C[C@@H]1CN([C@H](C)CO)C(=O)Cc2cc(N(C)C)ccc2O[C@@H]1CN(C)S(=O)(=O)c1ccc(F)cc1 | -11 | -1 | 1 | 0 | /
COc1ccc(S(=O)(=O)NCCOc2ccccc2)cc1OC | / | / | / | 0 | /
C[C@H]1CN([C@@H](C)CO)C(=O)c2cc(NC(=O)CCC(F)(F)F)ccc2O[C@H]1CN(C)Cc1ccc(C(F)(F)F)cc1 | ? | 20* | 1 | -3 | 19
CCC(=O)Nc1ccc2c(c1)C(=O)N(C)C[C@@H](OC)[C@H](C)CN(C(=O)COC)[C@H](C)CO2 | -4 | / | 0 | -1 | 0
C=CCN1C(=O)N/C(=C/c2ccccc2OCC(=O)Nc2ccc(F)cc2)C1=O | 22* | -3 | -2 | / | 2
CC(C)NC(=O)Nc1ccc2c(c1)C(=O)N([C@@H](C)CO)C[C@H](C)[C@@H](CN(C)Cc1ccc(C(F)(F)F)cc1)O2 | -16 | 2 | 1 | 2 | 89*
C[C@@H]1CN([C@H](C)CO)C(=O)c2cccc(NC(=O)c3nc4ccccc4s3)c2O[C@@H]1CN(C)Cc1ccc(C(F)(F)F)cc1 | -3 | 25* | -1 | -2 | -1
CC(C)NC(=O)N(C)C[C@@H]1Oc2ccc(NS(=O)(=O)c3cccs3)cc2CC(=O)N([C@H](C)CO)C[C@@H]1C | 0 | 3 | 3 | -2 | 26*
COc1ccccc1N(CC(=O)NCCSc1ccccn1)S(=O)(=O)c1ccccc1 | 15 | 1 | 9 | 4 | 37*
COc1cccc(N/N=C(\C#N)S(=O)(=O)C(C)(C)C)c1 | -1 | 18* | 4 | / | -1
COc1cccc(CN2[C@H](CO)[C@@H](c3ccccc3)C23CN(C(=O)C2CCC2)C3)c1 | 5 | 24* | 4 | / | 0
CO[C@@H]1CN(C)C(=O)c2ccc(NC(C)=O)cc2OC[C@@H](C)N(C(=O)NC2CCCCC2)C[C@H]1C | 1 | 3 | 3 | 2 | 0
COc1cccc(S(=O)(=O)N2C[C@@H](O)COC[C@@H]3O[C@H](CC(=O)N4CCCCC4)CC[C@H]32)c1 | 13 | 5 | -3 | 2 | 0
CC(C)(C(=O)N1CCC1(C)C(=O)NC1Cc2ccccc2C1)c1ccccc1 (stereo not drawn) | -2 | -1 | 0 | 3 | -1
C[C@H](CO)N1C[C@H](C)[C@H](CN(C)C)Oc2ccc(NC(=O)Nc3ccccc3)cc2CC1=O | -5 | 0 | -1 | 2 | 273*
CC(C)CCNC(=O)CN(C(=O)CCC(=O)Nc1ccccn1)c1ccc(F)c(Cl)c1 | / | 2 | 0 | / | 0
